Only some compounds are listed: those with a hit (about 2% of all), similar ones and a draw of the others.
STEP inh – STEP phosphatase inhibitors, primary screen, biochemical, fluorescence intensity, uHTS; recombinant STEP, OMFP fluorogenic substrate; inhibition, % at 20 µM; 360,000 compounds, 0.25% hits;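 active = inhibition at 20 µM, scaled per plate between control wells, above about 37%, limit read from the data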;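 also: 0% = DMSO with enzyme and substrate and 100% = substrate only without enzyme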
Target sequence (P54829 whole entry, looked up): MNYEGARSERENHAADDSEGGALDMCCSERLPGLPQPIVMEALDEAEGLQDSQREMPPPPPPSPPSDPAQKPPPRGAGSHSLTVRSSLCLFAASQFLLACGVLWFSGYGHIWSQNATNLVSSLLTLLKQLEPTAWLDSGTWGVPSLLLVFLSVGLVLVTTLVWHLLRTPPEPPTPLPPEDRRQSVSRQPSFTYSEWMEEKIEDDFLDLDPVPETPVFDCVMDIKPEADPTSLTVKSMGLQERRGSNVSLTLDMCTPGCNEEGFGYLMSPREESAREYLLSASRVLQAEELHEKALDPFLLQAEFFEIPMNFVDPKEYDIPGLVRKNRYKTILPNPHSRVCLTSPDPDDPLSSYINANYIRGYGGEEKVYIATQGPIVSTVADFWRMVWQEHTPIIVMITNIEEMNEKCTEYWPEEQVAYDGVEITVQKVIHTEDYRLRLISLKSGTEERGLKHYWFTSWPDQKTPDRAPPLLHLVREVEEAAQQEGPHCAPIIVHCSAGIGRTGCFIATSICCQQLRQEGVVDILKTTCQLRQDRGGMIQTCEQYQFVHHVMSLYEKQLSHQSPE
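System: STEP (striatal-enriched tyrosine phosphatase) enzyme, cell-free; medium: Bis-Tris pH 6.0 buffer with DTT, detergent; dosing: 20 µM, 1% DMSO; times: reaction 20 min, ambient temperature; detection: fluorescence, 480/540 nm; read-out basis: normalized % inhibition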
DNMT1 block – human DNMT1 methyltransferase inhibitors, primary screen, biochemical, molecular beacon, fluorescence, HinP1I cleavage, uHTS; inhibition (reported as % activation of signal), % at 10 µM; 360,000 compounds, 0.83% hits; in the data active = inhibition above about 50%
Scp-1 inhibitor – Scp-1 phosphatase inhibitors, primary screen, biochemical, colorimetric, uHTS; AID 493091, 2011; inhibition, % at 20 µM; Carboxy-terminal domain RNA polymerase II polypeptide A small phosphatase 1 (Homo …; 340,000 compounds, 0.88% hits; Recombinant Scp1, phosphopeptide, malachite green phosphate absorbance;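 active = inhibition above about 50% at 20 µM, limit read from the data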;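 also: plate controls were DMSO wells with enzyme for no effect and wells lacking enzyme for full effect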
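Material – SCP-1 phosphatase catalytic domain, residues 76-261 · Buffer or medium – Acidic Tris acetate buffer with magnesium and detergent · Also added – Phospho 17-mer peptide substrate · Compound – single 20 µM dose, 1% DMSO · Times – 45 min room-temperature reaction, 5 min colour, 30 min stabiliser · Technique – Phosphate-binding colour reagent, absorbance read at 630 nm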
Rpn11 inh – Rpn11 (PSMD14) deubiquitinase inhibitors, primary screen, biochemical, fluorescence polarization, uHTS; 26S proteasome non-ATPase regulatory subunit 14 (Homo sapiens), O00487; human 26S proteasome, Ub4-pepOG fluorescence polarization; 20S core pre-blocked with epoxomicin; inhibition, % at 20 µM; 360,000 compounds, 0.59% hits; AID 588493, 2011;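 active = inhibition at 20 µM, scaled to each plate's controls, above about 33%, limit read from the data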
LMPTP inh – LMPTP phosphatase inhibitors, primary screen, biochemical, fluorescence intensity, uHTS; 360,000 compounds, 0.22% hits; inhibition, % at 20 µM; recombinant LMPTP-A, OMFP fluorogenic substrate;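 active = compounds that cut the enzyme signal by at least half of the control window in the single-dose screen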;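 also: plate controls were DMSO wells with enzyme plus substrate for no effect and substrate without enzyme for full effect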
Target sequence (P24666 whole entry, looked up): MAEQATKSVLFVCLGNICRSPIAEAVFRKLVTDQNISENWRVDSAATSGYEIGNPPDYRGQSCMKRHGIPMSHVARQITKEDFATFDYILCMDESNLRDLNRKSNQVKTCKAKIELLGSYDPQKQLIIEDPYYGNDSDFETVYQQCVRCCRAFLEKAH
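Assay system: LMPTP-A, protein tyrosine phosphatase of low molecular weight / Medium: pH 6.0 Bis-Tris buffer with DTT and Triton X-100 / Schedule: 50 min enzyme reaction at room temperature, protected from light / Measured by: endpoint fluorescence intensity from OMFP dephosphorylation / Read-out basis: % inhibition relative to no-enzyme and uninhibited control wells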
Scp1 confirm – Scp-1 phosphatase inhibitors, retest, confirmation, biochemical, colorimetric, single concentration; shares compounds with Scp-1 inhibitor; recombinant SCP-1 catalytic domain, phosphate release, malachite green absorbance; inhibition, % at 20 µM; 2,500 compounds, 61% hits;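 also: plate controls were DMSO with enzyme for no effect and buffer wells lacking enzyme for full effect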
MG interference – colorimetric readout interference by compounds, confirmation, artefact control for Scp-1 inhibitor project, biochemical, single concentration | 2,500 tested, under 10 active | Colorimetric interference counterscreen, malachite green absorbance 630 nm | apparent inhibition (interference), % at 20 µM | shares compounds with Scp-1 inhibitor;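 also: compounds added after enzyme reaction finished so only phosphate colour detection is probed; plate controls were DMSO wells with completed Scp-1 reaction for no effect and substrate wells lacking enzyme for full effect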
Scp-1 Tm shift – Scp-1 binding by thermal shift, confirmation, orthogonal assay for Scp-1 inhibitor project, biophysical, differential scanning fluorimetry; shares compounds with Scp-1 inhibitor; Recombinant SCP1, Sypro Orange thermal shift Tm; thermal shift relative to vanadate control, % at 40 µM; 1,500 compounds, 25% hits; AID 540329, 2011;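 active = substances whose mean melting-temperature shift, as a percentage of the reference inhibitor's shift, reaches about 5.3%, limit read from the data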;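 also: 0% = Tm of DMSO wells and 100% = Tm with sodium orthovanadate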
The depositor's hits bear a star; · = no result given; ! = a repeat was not active.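 The calls were made as follows, unless noted: active = inhibition of at least 30% at 20 µM; inactive = the rest.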

SMILES | STEP inh | DNMT1 block | Scp-1 inhibitor | Rpn11 inh | LMPTP inh | Scp1 confirm | MG interference | others
CCCCCN1C(=O)c2cc(OC)ccc2[C@@]2(C(=O)OCC)Cc3cc(Cl)ccc3[C@@H]12 | · | · | · | · | 6 | · | ·
O=C(O)c1ccccc1-c1ccc(C=C2C(=O)N(c3ccccc3)C(=S)N(c3ccccc3)C2=O)o1 | 4 | 28 | 58* | 29 | 4 | 54* | -11 | Scp-1 Tm shift=2
COc1c(O)cc2c(c1OC)-c1ccc(SC)c(=O)cc1C(NC(C)=O)CC2 (stereo not given) | -1 | -6 | 5 | -5 | -1 | · | ·
ClCC(Br)CBr (stereo not given) | -1 | 1 | 3 | -8 | 0 | · | ·
CC(C)[N+]12CCC(CC1)C(C(O)(c1ccccc1)c1ccccc1)C2 (stereo not given) | -4 | 1 | 99* | 0 | -1 | 87* | -11 | Scp-1 Tm shift=-27
CCOC(=O)c1ccccc1C(=O)OCC | -3 | 6 | -12 | -52 | -2 | · | ·
COC(=O)C1=C(c2ccc(OC(F)(F)F)cc2)C[C@@H]2CC[C@H]1N2C(=O)NC1CC1 | 5 | 5 | -5 | -1 | 0 | · | ·
CC1CCCC(C2(O)C(=O)Nc3ccccc32)C1=O (stereo not given) | -7 | -2 | 57* | -3 | -3 | 2 | -14
CNS(=O)(=O)c1ccc(N=Cc2c(O)n(-c3cccc(C)c3)c(=O)[nH]c2=O)cc1 | -1 | 0 | -5 | 3 | 0 | · | ·
C=CCNC(=S)N1Cc2ccccc2-n2nncc2C1 | -2 | 0 | · | 2 | -1 | · | ·
CCN(CC)C(=O)c1ccc2c(c1)C1C=CCC1C(C(=O)O)N2 (stereo not given) | 33 | 19 | 39 | -27 | 2 | · | ·
CCN1C[C@@]2(COC)C3[C@@H](OC)[C@H]4[C@@H]1[C@@]3(C1C[C@H]3[C@H](OC(=O)c5ccccc5)C1[C@]4(OC(C)=O)C[C@H]3OC)[C@@H](OC)C[C@H]2O (stereo not given in full) | -2 | 0 | 4 | -2 | -1 | · | ·
O=C1CC(N2CCC(n3c(=O)[nH]c4ccccc43)CC2)C(=O)N1Cc1ccccc1 (stereo not given) | 0 | 5 | 3 | 1 | 2 | · | ·
COC(=O)C1(C(=O)O)Cc2cc([N+](=O)[O-])ccc2N2CCCC21 (stereo not given) | 3 | -4 | -10 | 12 | 3 | · | ·
CCOc1ccccc1N=C1SCCCN1C | 0 | 2 | 55* | -10 | 0 | 67* | -11 | Scp-1 Tm shift=-7
Cn1c[n+](C)cc1C(O)c1ccccc1 (stereo not given) | -2 | -1 | 92*! | -2 | -1 | 84* | -11 | Scp-1 Tm shift=-1
CS(=O)(=O)c1ccc(C2=C(CNC(=O)c3cccs3)[C@H]3CC[C@@H](C2)N3Cc2ccco2)cc1 | 1 | 2 | · | -5 | -1 | · | ·
CC(=O)Nc1ccc(N=Cc2c(O)n(Cc3ccco3)c(=O)[nH]c2=O)cc1 | 6 | 2 | 72* | -8 | 1 | 51* | -7 | Scp-1 Tm shift=-6
C=CCN1C(=O)NC(=O)/C(=C/c2cccn2C)C1=O | 2 | 2 | -5 | 4 | -1 | · | ·
CCOC(=O)C1=C(C)c2ccccc2OC1(C(=O)OCC)c1ccccc1 (stereo not given) | -4 | 7 | 103* | 4 | -1 | 39* | -18 | Scp-1 Tm shift=-31
CCCCCC(=O)N[C@@H](c1ccccc1)[C@@H](O)C(=O)O[C@H]1C[C@@]2(O)[C@@H](OC(=O)c3ccccc3)C3[C@](C)(C(=O)[C@H](O)C(=C1C)C2(C)C)[C@@H](OC1OCC(O)C(O)C1O)C[C@H]1OC[C@@]31OC(C)=O (stereo not given in full) | -1 | -1 | -13 | -1 | 0 | -14 | -8
CNC(C(=O)c1ccccc1)C(OC(C)=O)c1cccc([N+](=O)[O-])c1 (stereo not given) | 1 | -4 | 88* | 5 | 0 | -10 | -10
COc1ccc2c(c1)/C(=C/c1cnc[nH]1)C(=O)N2 | 1 | 0 | -9 | -1 | -1 | · | ·
COC(=O)C1=C(c2ccc(Cl)c(C(F)(F)F)c2)C[C@@H]2CC[C@H]1N2C(=O)NCc1cc(C)oc1C(F)(F)F | -1 | -5 | -9 | -4 | 0 | · | ·
O=c1[nH]c2ccccc2n1C1CCN(C(c2cccs2)c2nnnn2-c2ccc3c(c2)OCCO3)CC1 (stereo not given) | -1 | -19 | · | 2 | 3 | · | ·
SMILES | STEP inh | DNMT1 block | Scp-1 inhibitor | Rpn11 inh | LMPTP inh | Scp1 confirm | MG interference | others
COc1ccc2c(c1)C1(C)CCN(C)CC(C1)C2O (stereo not given) | -1 | 9 | · | -4 | -1 | · | ·
CN1CCc2cc3c(cc2C1)OCO3 | 2 | 0 | 10 | -5 | -2 | · | ·
CC(=O)N1CCCSC1=Nc1ccccc1 | 0 | 2 | -7 | 3 | -2 | · | ·
CCN(CC)P(=O)(c1n(CC)cc[n+]1CC)N(CC)CC | -3 | 2 | 103* | -4 | 3 | 80* | -19 | Scp-1 Tm shift=-10
C[n+]1ccc(-c2ccncc2)cc1 | 2 | -1 | 96* | -2 | -5 | 4 | -9
CCC(CO)(C(=O)OC1C[N+]2(C)CCC1CC2)c1ccccc1 (stereo not given) | 1 | 1 | 94* | -2 | 0 | 80* | -17 | Scp-1 Tm shift=-1
Cn1ncnc2c(=O)n(C)c(=O)nc1-2 | 85* | 109* | -8 | 17 | 75* | · | ·
CN1CCc2cc(O)cc3c2[C@H]1Cc1ccc(O)c(O)c1-3 | 2 | -2 | -16 | -4 | 1 | · | ·
CCOc1ccc(N2C(=O)/C(=C\c3cccs3)C(=O)NC2=S)cc1 | · | · | 11 | · | · | · | ·
Cc1cc(/C=C2\C(=O)NC(=O)N(c3ccccc3)C2=O)c(C)n1-c1ccc(C(=O)O)c(Cl)c1 | 46* | 40 | 40 | 0 | 1 | · | ·

Screening data as filed in PubChem.
